Test results as given in ChEMBL document CHEMBL5108071, “Potent and Specific Activators for Mitochondrial Sirtuins Sirt3 and Sirt5” (J Med Chem, 2022).
Blank lines part the entries; values can stand above or below the compound they belong to. Active and inactive are the calls of the source. The rule behind the calls is not given here.

Legend:
[1] = target: NAD-dependent protein deacylase sirtuin-5, mitochondrial (Homo sapiens) (UniProt Q9NXA8); assay: Activation of N-terminal his-tagged human SIRT5 (34 to 302 residues) expressed in Escherichia coli assessed as fold activation at 100 uM using CPS1-succ537 as substrate in presence of NAD+; details: filed as activator
How it was run: (§1)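 Coupled enzymatic deacylation assay (nicotinamidase/GDH-coupled, continuous): 1.5 μM recombinant Sirtuin (expressed in E. coli, Ni-NTA purified, tag removed, size-exclusion purified) with 50 μM substrate peptide and 100 μM NAD+, without or with 10 μM or 100 μM 1,4-DHP, 5% final DMSO. Activity expressed relative to no-compound control.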
Target sequence in this assay (Q9NXA8 37-310 limits assumed): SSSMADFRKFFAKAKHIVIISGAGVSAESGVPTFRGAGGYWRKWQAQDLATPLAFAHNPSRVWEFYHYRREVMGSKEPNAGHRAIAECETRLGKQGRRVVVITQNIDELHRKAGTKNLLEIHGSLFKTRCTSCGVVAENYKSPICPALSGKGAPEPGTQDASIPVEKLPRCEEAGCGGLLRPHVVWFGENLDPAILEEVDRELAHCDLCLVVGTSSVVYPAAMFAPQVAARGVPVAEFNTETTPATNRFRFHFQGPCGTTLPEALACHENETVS

[2] = target: NAD-dependent protein deacylase sirtuin-5, mitochondrial (Homo sapiens) (UniProt Q9NXA8); assay: Activation of N-terminal his-tagged human SIRT5 (34 to 302 residues) expressed in Escherichia coli assessed as fold activation at 10 uM using CPS1-succ537 as substrate in presence of NAD+; details: filed as activator; how it was run: as §1
Target sequence in this assay (Q9NXA8 37-310 limits assumed): as above

[3] = target: NAD-dependent protein deacylase sirtuin-5, mitochondrial (Homo sapiens) (UniProt Q9NXA8); assay: Activation of SIRT5 in human S2-013 cells assessed as decrease in GOT1 acetylation at 20 uM incubated for 24 hrs by Western blot analysis; details: filed as activator
Target sequence in this assay (Q9NXA8 whole entry, looked up, the tested form may be a part): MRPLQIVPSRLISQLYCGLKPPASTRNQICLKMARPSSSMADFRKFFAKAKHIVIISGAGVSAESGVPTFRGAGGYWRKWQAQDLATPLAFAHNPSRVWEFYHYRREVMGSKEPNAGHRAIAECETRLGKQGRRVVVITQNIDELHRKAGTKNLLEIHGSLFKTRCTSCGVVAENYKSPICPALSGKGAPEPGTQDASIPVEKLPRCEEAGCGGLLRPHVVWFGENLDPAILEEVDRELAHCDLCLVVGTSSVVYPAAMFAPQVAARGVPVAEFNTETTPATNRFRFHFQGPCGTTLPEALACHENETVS

[4] = target: NAD-dependent protein deacylase sirtuin-5, mitochondrial (Homo sapiens) (UniProt Q9NXA8); assay: Activation of human recombinant SIRT5 assessed as decrease in PDHA1-succinylation at 100 uM by Western blot analysis; details: filed as activator
Target sequence in this assay (Q9NXA8 whole entry, looked up, the tested form may be a part): as above

[5] = target: NAD-dependent protein deacylase sirtuin-5, mitochondrial (Homo sapiens) (UniProt Q9NXA8); assay: Activation of SIRT5 in human CAPAN-1 cells assessed as decrease in GOT1 acetylation at 20 uM incubated for 24 hrs by Western blot analysis; details: filed as activator
Target sequence in this assay (Q9NXA8 whole entry, looked up, the tested form may be a part): as above

[6] = target: T1, NAD-dependent protein deacetylase sirtuin-1 (Homo sapiens) (UniProt Q96EB6); assay: Activation of N-terminal his-tagged human SIRT1 expressed in Escherichia coli assessed as fold activation at 10 to 100 uM using p53-acK381 as substrate in presence of NAD+; details: filed as activator, dose 10-100 µM; how it was run: as §1
T1 sequence (whole entry): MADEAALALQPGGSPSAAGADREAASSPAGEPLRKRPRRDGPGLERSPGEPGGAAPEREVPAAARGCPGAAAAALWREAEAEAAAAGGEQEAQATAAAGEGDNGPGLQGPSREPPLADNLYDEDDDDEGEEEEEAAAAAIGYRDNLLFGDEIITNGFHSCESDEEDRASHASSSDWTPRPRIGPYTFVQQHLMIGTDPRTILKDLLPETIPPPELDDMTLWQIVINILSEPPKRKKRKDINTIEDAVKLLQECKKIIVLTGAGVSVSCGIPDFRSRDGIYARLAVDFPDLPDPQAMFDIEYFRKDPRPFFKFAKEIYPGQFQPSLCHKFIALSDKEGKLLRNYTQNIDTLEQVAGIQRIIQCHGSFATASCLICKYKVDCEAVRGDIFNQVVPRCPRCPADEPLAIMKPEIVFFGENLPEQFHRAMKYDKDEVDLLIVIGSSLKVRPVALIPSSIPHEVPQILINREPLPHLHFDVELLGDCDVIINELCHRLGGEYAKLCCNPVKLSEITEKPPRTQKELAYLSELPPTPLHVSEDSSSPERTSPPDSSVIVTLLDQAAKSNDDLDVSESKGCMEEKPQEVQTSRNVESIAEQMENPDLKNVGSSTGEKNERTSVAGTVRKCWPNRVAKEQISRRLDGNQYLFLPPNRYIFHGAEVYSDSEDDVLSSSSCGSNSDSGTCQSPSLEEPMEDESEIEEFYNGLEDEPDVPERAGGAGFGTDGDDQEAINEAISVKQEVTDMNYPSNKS

[7] = target: T2, NAD-dependent protein deacetylase sirtuin-2 (Homo sapiens) (UniProt Q8IXJ6); assay: Inhibition of N-terminal SUMO-tagged human SIRT2 (43 to 356 residues) expressed in Escherichia coli at 100 uM using acetylated alpha tubulin-K25 as substrate in presence of NAD+ relative to control; how it was run: as §1
T2 sequence (whole entry): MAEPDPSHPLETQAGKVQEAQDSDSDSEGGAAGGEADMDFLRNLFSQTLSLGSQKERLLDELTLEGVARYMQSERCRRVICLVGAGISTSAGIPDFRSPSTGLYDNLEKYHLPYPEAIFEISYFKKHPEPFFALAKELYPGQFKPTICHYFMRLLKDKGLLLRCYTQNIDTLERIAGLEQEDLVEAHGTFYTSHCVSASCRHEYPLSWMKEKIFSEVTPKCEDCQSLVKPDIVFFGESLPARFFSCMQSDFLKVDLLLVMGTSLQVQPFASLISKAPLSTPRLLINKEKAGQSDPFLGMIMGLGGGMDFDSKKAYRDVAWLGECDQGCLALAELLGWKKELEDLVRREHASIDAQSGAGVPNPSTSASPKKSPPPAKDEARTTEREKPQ

[8] = target: T3, NAD-dependent protein deacetylase sirtuin-3, mitochondrial (Homo sapiens) (UniProt Q9NTG7); assay: Inhibition of N-terminal his-tagged human SIRT3 (114 to 380 residues) expressed in Escherichia coli at 100 uM using ACS2-acK642 as substrate in presence of NAD+ relative to control; how it was run: as §1
T3 sequence (whole entry): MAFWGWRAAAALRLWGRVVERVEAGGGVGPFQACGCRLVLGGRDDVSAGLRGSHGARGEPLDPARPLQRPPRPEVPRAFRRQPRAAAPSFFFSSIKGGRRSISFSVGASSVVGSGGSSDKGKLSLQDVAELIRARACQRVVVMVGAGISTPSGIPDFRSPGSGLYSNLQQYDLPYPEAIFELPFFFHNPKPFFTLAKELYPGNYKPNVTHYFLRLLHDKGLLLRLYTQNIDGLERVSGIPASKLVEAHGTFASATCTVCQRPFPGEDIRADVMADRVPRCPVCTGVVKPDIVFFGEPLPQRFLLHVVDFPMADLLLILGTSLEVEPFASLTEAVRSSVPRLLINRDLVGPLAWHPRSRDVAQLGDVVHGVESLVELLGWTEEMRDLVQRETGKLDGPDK

[9] = target: T1, NAD-dependent protein deacetylase sirtuin-1 (Homo sapiens); assay: Activation of N-terminal his-tagged human SIRT1 expressed in Escherichia coli at 10 to 100 uM using p53-acK381 as substrate in presence of NAD+; details: filed as activator, dose 10-100 µM
How it was run: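 Compound titration in the nicotinamidase/GDH-coupled deacylation assay. 1.5 μM recombinant Sirt1 (E. coli-expressed, Ni-NTA purified, tag removed, size-exclusion purified) was used with 50 μM p53-acK381 peptide and 100 μM NAD+. 1,4-DHP was added at the indicated concentrations in 5% final DMSO.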

[10] = target: T1, NAD-dependent protein deacetylase sirtuin-1 (Homo sapiens); assay: Activation of N-terminal his-tagged human SIRT1 expressed in Escherichia coli assessed as fold activation at 100 uM using p53-acK381 as substrate in presence of NAD+; details: filed as activator; how it was run: as §1
[11] = target: NAD-dependent protein deacylase sirtuin-5, mitochondrial (Homo sapiens) (UniProt Q9NXA8); assay: Activation of N-terminal his-tagged human SIRT5 (34 to 302 residues) expressed in Escherichia coli assessed as fold activation at 10 to 100 uM using CPS1-succ537 as substrate in presence of NAD+; details: filed as activator, dose 10-100 µM; how it was run: as §1
Target sequence in this assay (Q9NXA8 37-310 limits assumed): as the sequence (Q9NXA8 37-310 limits assumed) above

[12] = target: T2, NAD-dependent protein deacetylase sirtuin-2 (Homo sapiens); assay: Activation of N-terminal SUMO-tagged human SIRT2 (43 to 356 residues) expressed in Escherichia coli assessed as deacetylation of substrate at 100 uM using acetylated alpha tubulin-K2 as substrate in presence of NAD+; details: filed as activator; how it was run: as §1

Structure (SMILES): CCOC(=O)C1=CN(C(=O)c2ccccc2)C=C(C(=O)OCC)C1c1cccc(Cl)c1
Activity [3]: Active
Activity [4]: Active
Activity [5]: Active
fold change (FC) [1]: 2
fold change (FC) [2]: 1.2

Structure (SMILES): CCOC(=O)C1=CN(Cc2ccccc2)C=C(C(=O)OCC)C1c1ccsc1
fold change (FC) [6]: 1.5

Structure (SMILES): CCOC(=O)C1=CN(Cc2ccccc2)C=C(C(=O)OCC)C1c1cncs1
inhibition [7]: 75%
inhibition [8]: 60%

Structure (SMILES): CCOC(=O)C1=CN(Cc2cc(OC)c(OC)c(OC)c2)C=C(C(=O)OCC)C1c1cnc2ccccc2c1
Activity [9]: Active

Structure (SMILES): CCOC(=O)C1=CN(C(=O)c2ccccc2)C=C(C(=O)OCC)C1c1ccc(C)cc1
fold change (FC) [1]: 2

Structure (SMILES): CCOC(=O)C1=CN(C(=O)c2ccccc2)C=C(C(=O)OCC)C1c1ccccc1Cl
fold change (FC) [1]: 2

Structure (SMILES): CCOC(=O)C1=CN(C(=O)c2cc(OC)c(OC)c(OC)c2)C=C(C(=O)OCC)C1c1ccoc1
fold change (FC) [10]: 2.5
fold change (FC) [11]: 2
Activity [12]: Active

Structure (SMILES): CCOC(=O)C1=CN(C(=O)c2cnccn2)C=C(C(=O)OCC)C1c1ccccc1
fold change (FC) [1]: 2
fold change (FC) [2]: 1.2

Structure (SMILES): CCOC(=O)C1=CN(C(=O)c2ccccc2)C=C(C(=O)OCC)C1c1ccco1
fold change (FC) [11]: 2

Structure (SMILES): CCOC(=O)C1=CN(C(=O)c2ccccc2)C=C(C(=O)OCC)C1c1ccoc1
fold change (FC) [11]: 3
Activity [9]: Active

The next lines start with the values.

fold change (FC) [1]: 2
fold change (FC) [2]: 1.2
Structure (SMILES): CCOC(=O)C1=CN(Cc2ccccc2)C=C(C(=O)OCC)C1c1ccc2ccccc2c1

fold change (FC) [1]: 2
fold change (FC) [2]: 1.2
Structure (SMILES): CCOC(=O)C1=CN(C(=O)c2ccccc2)C=C(C(=O)OCC)C1c1cccc(OC)c1

fold change (FC) [6]: 1.5
fold change (FC) [2]: 1.2
Structure (SMILES): CCOC(=O)C1=CN(C(=O)c2ccccc2)C=C(C(=O)OCC)C1c1ccc(OC)cc1

fold change (FC) [1]: 2
Structure (SMILES): CCOC(=O)C1=CN(Cc2ccccc2)C=C(C(=O)OCC)C1c1ccc(-c2ccccc2)cc1

fold change (FC) [1]: 2
Structure (SMILES): CCOC(=O)C1=CN(C(=O)c2ccccc2)C=C(C(=O)OCC)C1c1ccccc1OC
